# Data from the RNAGym collection of RNA variant scans (doi:10.1126/science.aae0568).
# This sample holds only a part of the variants without activity.
# B1: tRNA (parent)
# chain: GUUCCGUUGGCGUAAUGGUAACGCGUCUCCCUCCUAAGGAGAAGACUGCGGGUUCGAGUCCCGUACGGAACG
# Variants of: B1
# Assay: yeast fitness relative to wild type (ratio to wild type); higher = fitter; tRNA-Arg(CCU), competitive growth, 37 C, YPD
# Method in brief: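 Variants of the tRNA-Arg(CCU) gene, chemically synthesised with a 3% per-site mutation rate at 69 sites, were placed at the native genomic locus in Saccharomyces cerevisiae. The pooled strains were competed in YPD at 37°C for 24 hours in six parallel replicates. Gene amplicons from the start population and from each end population were read by 100-nucleotide paired-end sequencing. Darwinian fitness relative to wild type came from changes in genotype frequencies; genotypes needed ≥ 100 starting reads, and estimates < 0.5 were set to 0.5.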
row,Variant,yeast fitness
1,U7A G50A C62U A69C,0.614
2,U7A C31U A40U,≤ 0.5
3,U7A G9A U13A G48A U54G C61A,≤ 0.5
4,G6C U19C C29U G38C U47C,≤ 0.5
5,U7A C27U A69C,0.649
6,U7A C11G A40U A42C,≤ 0.5
7,U7A A15G G23A G63C,0.557
8,U7A C27G C34U,≤ 0.5
9,U7A C34G G39A,≤ 0.5
10,U7A G9C C24A A43U G52A C60G A69U A70C,≤ 0.5
11,U7A C22G C30U U32C A37G A70G,≤ 0.5
12,U7A G9C G17C G48A G68C,≤ 0.5
13,U7A U13A A21U A45U,0.649
14,U7A A21G C30G A36G C46G U54C A57U,≤ 0.5
15,U7A G9C G17C G48A A69C,≤ 0.5
16,U7A C46U U59C C62G A65U,≤ 0.5
17,U7A A20C A21G G23A A70U,≤ 0.5
18,U7C A42G,0.716
19,U7A A20G C31U A57G A70C,≤ 0.5
20,U7A G17C G51A,≤ 0.5
21,U7A A15U G67A,≤ 0.5
22,U7A U16C G23A C24U U35A C60A A69C,≤ 0.5
23,G6U U32A G56C,≤ 0.5
24,U7A G9A G17A C24A,≤ 0.5

row,Variant,yeast fitness
1,U7A C60G A70C,≤ 0.5
2,U7A U35C A42G C60U,0.561
3,U7A A37U C49U C55U A57C C61U,0.934
4,U7A U16C,0.751
5,U7A C33A A45C,0.54
6,U7A G9A C24A,≤ 0.5
7,U7C A43C C49A G56A,≤ 0.5
8,U7A A40U A45G C46U,≤ 0.5
9,U7C A20G A21G,0.562
10,U7C A21C C31A,≤ 0.5
11,U7A C55G G58C,≤ 0.5
12,U7A U16C G17A C34G A45C G52C,≤ 0.5
13,U7C A21C C34A U35G G44C C61G,≤ 0.5
14,U7A U8G C22U C30U A42G C61A,≤ 0.5
15,U7A C27U C29U G63A,0.598
16,U7A C29U C31A,≤ 0.5
17,U7C A37C C61G,≤ 0.5
18,U7A C31U A40U G67C,≤ 0.5
19,U7A G44C C61A C62U C66U,≤ 0.5
20,U7A C55U,0.555
21,U7A C55A,0.571
22,U7A G9C G17C C61U C62G A65C,≤ 0.5
23,U7A C34G U59G G68U,≤ 0.5
24,U7A G9C C30U C34G G68C,0.56

row,Variant,yeast fitness
1,U7A A69U,0.759
2,U7A G10C C22U C27G,0.577
3,U7A G41A,0.634
4,U7A G12C C27G C31A C46A,≤ 0.5
5,G6C U32A G41A C46U,≤ 0.5
6,U7A C29G A36C C62A,≤ 0.5
7,U7A U32A C61G,≤ 0.5
8,U7A C34A G56C A65G,≤ 0.5
9,U7A G10C C31G G67U,≤ 0.5
10,U7C A42G U54C,0.549
11,U7A A36C A57C,≤ 0.5
12,U7A C66U,0.762
13,U7A C22U U28A C29G C33A A42U A70U,≤ 0.5
14,U7A G50C A57C C61U,≤ 0.5
15,U7A C27A,0.665
16,U7A C27U,0.666
17,U7A C46A C66A,≤ 0.5
18,U7A A14C A20G C66G,≤ 0.5
19,U7A A14G U28G C30U,≤ 0.5
20,G6C U26C C31A G38C,≤ 0.5
21,U7C A15G G17A A65C A70G,≤ 0.5
22,U7A U8G C30G C66U,≤ 0.5
23,U7A U19G A21U G67A,≤ 0.5
24,U7A C11G A36U C49U,≤ 0.5

row,Variant,yeast fitness
1,U7C A36G,0.888
2,G6U C62U,0.831
3,U7A G10C C22U C27G C66U,≤ 0.5
4,U7A G9C A40C C62A,≤ 0.5
5,U7A C34U C49A,≤ 0.5
6,U7A U16C G17A C29U C31A C55A,≤ 0.5
7,U7A G44C C66U,≤ 0.5
8,U7A G10C C27G U32A,≤ 0.5
9,U7A G9C A15G G23A U53A,0.505
10,U7A C30A G51A,≤ 0.5
11,U7A C22G C30U A37G C55A,≤ 0.5
12,U7A A45C U47C C55U A65C A69C,≤ 0.5
13,U7A C27U C29U,≤ 0.5
14,U7A A20G G23A U26G A65G C66G,≤ 0.5
15,U7A C24U C46A,0.567
16,U7A C34G A70U,≤ 0.5
17,U7A C11A A21C C29U C49U,0.544
18,U7A G63A,0.668
19,U7C A20G A40U,0.597
20,U7A U8A G10C C27G C34G A43G C55U,≤ 0.5
21,U7A G9C U13C G58C A65C A69G,≤ 0.5
22,G6C U28A C33G,≤ 0.5
23,U7A A40C,0.724
24,U7A A40U,0.714

row,Variant,yeast fitness
1,U7A C27U U28C,≤ 0.5
2,U7A A20C A21G G23A G56A,≤ 0.5
3,U7A G10A A15U,0.568
4,U7A A37C G51A G67A,≤ 0.5
5,U7A A15U,0.587
6,G6C U16G C46A,0.599
7,U7A G52A A69C,≤ 0.5
8,U7C A20G A37C C60G A65U A70C,≤ 0.5
9,U7A G10A C30A A43C C66U,0.553
10,U7A U54A,0.506
11,U7A A15U G63A G67A,≤ 0.5
12,U7A A43U,0.622
13,U7A C33U G51C,0.559
14,U7A A21C C33A A45U,0.616
15,G6C U16G A20C G25A A43U G50A C55U,≤ 0.5
16,U7C A20U C34G A36C C55U A65U,≤ 0.5
17,U7A G10A C55U C61G A65G G68A,≤ 0.5
18,U7C A40G G52A A65C,≤ 0.5
19,U7A A45C,0.737
20,U7A G23A C55A C61A,≤ 0.5
21,U7A A20G C29U A57C,≤ 0.5
22,U7A A15C C27A U47C G58C,≤ 0.5
23,U7A U59C,0.662
24,U7A U59A,0.778

row,Variant,yeast fitness
1,G6U G68C,0.794
2,U7C A14C G63C,0.573
3,G6C U28C C30A G39A,≤ 0.5
4,U7A A21C C29U A37G C55U A70U,0.55
5,U7A G25A C31U,0.568
6,G6C U19C U32A A42C,≤ 0.5
7,G6C U64A,0.853
8,U7C A14C A65C,0.533
9,U7A C60A,0.577
10,U7C A15C,0.639
11,U7A A14C C30A A36G C62U G63A A70U,≤ 0.5
12,U7A A21C C31G,≤ 0.5
13,G6U U35G A69U,1.03
14,U7C A20U A36G A40U,≤ 0.5
15,U7A U19G G58A,≤ 0.5
16,U7A G9A U13A,0.6
17,U7A C11U C49A,0.614
18,U7A A15U C30G A42C U59A C60U,≤ 0.5
19,U7A C27A G50C,≤ 0.5
20,U7C A14G G17A A69U,0.553
21,U7A A57U,0.572
22,U7A G41A C61A,≤ 0.5
23,U7A C22U,0.798
24,U7A C22A C31G U32G A42G G52A C62A,≤ 0.5

row,Variant,yeast fitness
1,U7A U8C G9A C33U,≤ 0.5
2,U7A A15G G23A G25A A69C,≤ 0.5
3,U7A U16C G17A C29U C31A G51U C66G G67U,≤ 0.5
4,U7A A15G G18A,0.669
5,U7A G9C,0.674
6,U7A A20C A69C,0.609
7,U7A A21C C33A A45U A69U,≤ 0.5
8,U7A A36U,0.607
9,U7A G23C C66U,≤ 0.5
10,U7A C30U G39A A40G G67A,≤ 0.5
11,U7A C22A A57C,≤ 0.5
12,U7A A21G U28A C29U G58A,0.598
13,G6C U35A A40U G41C C49A,≤ 0.5
14,U7A G12C C34U C66G,≤ 0.5
15,G6U A40G C49A C61G,≤ 0.5
16,U7A C46G C66G,0.547
17,U7A C11U G17C C30G A37C G48C G51A,≤ 0.5
18,G6C U53A C60A,≤ 0.5
19,U7C A40U A42U U54A,0.661
20,U7C A37G A42C C49G C61U G63A,≤ 0.5
21,U7A C46G A70U,0.642
22,U7A C30A,0.669
23,U7A C29U C61U G68C,0.582
